One series addresses KRAS^G12D (Homo sapiens, UniProt P01116, G12D). Kind of series: SOS-catalyzed guanine nucleotide exchange. Type of series: biochemical.
The next series concerns pERK, AsPC-1 cells. The experiment in a line: AlphaScreen pERK assay in AsPC-1 cells. Type of series: cell-based. As to conditions: for IC50: pERK. The essentials: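 AsPC-1 cells grown in RPMI 1640 (GlutaMAX, HEPES) with 10% FBS and penicillin/streptomycin. Seeded at 15 000 cells/well and held overnight at 37 °C, 5% CO2, then switched to serum-free medium. Compound dose-response series added acoustically, then incubated 2 and 18 h. Cells washed with DPBS and lysed with protease inhibitors. pERK (615 nm) and total ERK (535 nm) read by AlphaScreen SureFire multiplex. pERK/total ERK ratio fitted to 4-parameter logistic.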
On the technique in general: In Alpha technology, singlet oxygen from a donor bead excites a nearby acceptor bead.

The nature of series [1]: Cell homogenate stability assay. The series is classed as in vitro ADME. To be noted: human, HeLa cell homogenate. The essentials: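 HeLa cells suspended at 1 × 10^6 cells/mL, probe-sonicated on ice until homogeneous, then frozen at −20 °C until use. Peptides incubated with the homogenate (1 × 10^6 cells/mL equivalent). Loss of parent peptide over increasing time quantified by LC-MS/MS.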

In another series the test system is HeLa cells. The experiment in a line: NanoClick cell permeability assay. The series is classed as in vitro ADME, Human.
[2] abbreviates: read-out: AlphaScreen (AsPC-1) 2 h IC50, AsPC-1, 2 h.
Where [3] appears, read: read-out: AlphaScreen (AsPC-1) 18 h IC50, AsPC-1, 18 h.

Like-named read-outs stand apart in the source and are kept apart here. *1 amine or outer side, *2 acyl side, *3 side chain or, on linkers, in order; H or OH if unused. Where a SMILES comes first, the peptide text is derived from it. Bridges are numbered along the chain shown (N, C = ends). [ ]: non-standard residue; d: D form. Pro(trans-3-OAllyl) = C=CCO[C@H]1CCN[C@@H]1C(=O)O; Pro(3R-Ph) = O=C(O)[C@H]1NCC[C@@H]1c1ccccc1; Bip = N[C@@H](Cc1ccc(-c2ccccc2)cc1)C(=O)O; Ala(cPent) = N[C@@H](CC1CCCC1)C(=O)O; d(αMeS) = C[C@@](N)(CO)C(=O)O; Ahp(2) = CCCCC[C@H](N)C(=O)O; CH2 = C([*:1])[*:2] Some results are limits rather than exact numbers.

Sequence of KRAS^G12D (P01116 1-188 isoform P01116-2 G12D): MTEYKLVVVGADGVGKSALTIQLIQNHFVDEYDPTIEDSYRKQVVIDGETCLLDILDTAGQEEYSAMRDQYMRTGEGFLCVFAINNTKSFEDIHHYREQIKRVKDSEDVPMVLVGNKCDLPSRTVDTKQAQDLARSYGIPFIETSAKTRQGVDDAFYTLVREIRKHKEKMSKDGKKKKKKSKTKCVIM

For the compound `CC(=O)N[C@@H](CCCNC(=N)N)C(=O)N[C@@H](CCCNC(=N)N)C(=O)N[C@H]1CSSC[C@@H](C(=O)N[C@@H](CCCNC(=N)N)C(=O)N[C@@H](CCCNC(=N)N)C(N)=O)NC(=O)[C@H](C(C)C)NC(=O)[C@@H]2CCCN2C(=O)[C@H](CC(=O)O)NC(=O)[C@H](Cc2ccc(O)cc2)NC(=O)[C@H](CO)NC(=O)[C@H](CC2CCCC2)NC(=O)[C@H](Cc2ccc(-c3ccccc3)cc2)NC(=O)[C@H](CC(C)C)NC(=O)[C@@H]2CCCN2C1=O` [1-11, Ac-RR-cyclo(CPL-Bip-cPeA-SYDPVC)-RR-NH2] (Ac-RRCPL[Bip][Ala(cPent)]SYDPVCRR-NH2; disulfide 3-13), on KRAS^G12D, the IC50 (commonly the midpoint of a concentration-inhibition curve) was above 11100 nM.

For the compound `CC[C@H](C)[C@@H]1NC(=O)[C@H](Cc2ccc(-c3ccccc3)cc2)NC(=O)[C@H](COC)NC(=O)[C@@H]2CCCN2C(=O)[C@@H](NC(=O)[C@H](CCCNC(=N)N)NC(=O)[C@H](CCCNC(=N)N)NC(C)=O)CSSC[C@@H](C(=O)N[C@@H](CCCNC(=N)N)C(=O)N[C@@H](CCCNC(=N)N)C(N)=O)NC(=O)[C@H](C(C)C)NC(=O)[C@@H]2CCCN2C(=O)[C@H](CC(=O)O)NC(=O)[C@H](Cc2ccc(O)cc2)NC(=O)[C@H](CO)NC1=O` [3-02, Ac-RR-cyclo(CP-SerOMe-Bip-ISYDPVC)-RR-NH2] (Ac-RRCPS(Me)[Bip]ISYDPVCRR-NH2; disulfide 3-13), on KRAS^G12D, the IC50 is 1130 nM.

On to `C=CCO[C@H]1CCN2C(=O)[C@@H](NC(=O)[C@H](CCCNC(=N)N)NC(=O)[C@H](CCCNC(=N)N)NC(C)=O)CSSC[C@@H](C(=O)N[C@@H](CCCNC(=N)N)C(=O)N[C@@H](CCCNC(=N)N)C(N)=O)NC(=O)[C@H](C(C)C)NC(=O)[C@@H]3CCCN3C(=O)[C@H](CC(=O)O)NC(=O)[C@H](Cc3ccc(O)cc3)NC(=O)[C@H](CO)NC(=O)[C@H]([C@@H](C)CC)NC(=O)[C@H](Cc3ccc(-c4ccccc4)cc3)NC(=O)[C@H](CC(C)C)NC(=O)[C@H]12` [3-05, Ac-RR-cyclo(C-Prot3OAl-L-Bip-ISYDPVC)-RR-NH2] (Ac-RRC[Pro(trans-3-OAllyl)]L[Bip]ISYDPVCRR-NH2; disulfide 3-13), for which, on KRAS^G12D, half-maximal inhibition (IC50) was put at 1 nM and the “fold improvement in SOS potency over reference peptide 1-09” value was 7 fold.

`C=CCO[C@H]1CCN2C(=O)[C@H](NC(=O)[C@H](CCCNC(=N)N)NC(=O)[C@H](CCCNC(=N)N)NC(C)=O)CSCSC[C@@H](C(=O)N[C@@H](CCCNC(=N)N)C(=O)N[C@@H](CCCNC(=N)N)C(N)=O)NC(=O)[C@H](C(C)C)NC(=O)[C@@H]3CCCN3C(=O)[C@H](CC(=O)O)NC(=O)[C@H](Cc3ccc(O)cc3)NC(=O)[C@H](CO)NC(=O)[C@H]([C@@H](C)CC)NC(=O)[C@H](Cc3ccc(-c4ccccc4)cc3)NC(=O)[C@H](CC(C)C)NC(=O)[C@H]12` [5-02, Ac-RR-cyclo(c(methylene)-Prot3OAl-L-Bip-ISYDPVC)-RR-NH2] (Ac-RR[dC][Pro(trans-3-OAllyl)]L[Bip]ISYDPVCRR-NH2; linker 3-13 via CH2): the IC50 against KRAS^G12D is below 1 nM; in the series with pERK, AsPC-1 cells (setting [2]), 28 µM; with pERK, AsPC-1 cells (setting [3]), above 50 µM.

On to `CCCCC[C@@H]1NC(=O)[C@@H]2CCCN2C(=O)[C@H](CC(=O)O)NC(=O)[C@H](Cc2ccc(O)cc2)NC(=O)[C@H](CO)NC(=O)[C@H]([C@@H](C)CC)NC(=O)[C@H](Cc2ccc(-c3ccccc3)cc2)NC(=O)[C@H](CC(C)C)NC(=O)[C@@H]2[C@@H](c3ccccc3)CCN2C(=O)[C@H](NC(=O)[C@H](CCCNC(=N)N)NC(=O)[C@H](CCCNC(=N)N)NC(C)=O)CSCSC[C@@H](C(=O)N[C@@H](CCCNC(=N)N)C(=O)N[C@@H](CCCNC(=N)N)C(N)=O)NC1=O` [5-03, Ac-RR-cyclo(c(methylene)-Prot3Ph-L-Bip-ISYDP-Ahp-C)-RR-NH2] (Ac-RR[dC][Pro(3R-Ph)]L[Bip]ISYDP[Ahp(2)]CRR-NH2; linker 3-13 via CH2), for which the IC50 at KRAS^G12D was below 1 nM; in the series with pERK, AsPC-1 cells (setting [2]) it was 6.8 µM; in the series on pERK, AsPC-1 cells (setting [3]), 29 µM. The half-life (usually the time needed for the level to fall by half in the phase considered) at 1 µM in series [1] was above 372 min.

As to `C=CCO[C@H]1CCN2C(=O)[C@H](NC(=O)[C@H](CCCNC(=N)N)NC(=O)[C@H](CCCNC(=N)N)NC(C)=O)CSCSC[C@@H](C(=O)N[C@@H](CCCNC(=N)N)C(=O)N[C@@H](CCCNC(=N)N)C(N)=O)NC(=O)[C@H](CCCCC)NC(=O)[C@@H]3CCCN3C(=O)[C@H](CC(=O)O)NC(=O)[C@H](Cc3ccc(O)cc3)NC(=O)[C@H](CO)NC(=O)[C@H]([C@@H](C)CC)NC(=O)[C@H](Cc3ccc(-c4ccccc4)cc3)NC(=O)[C@H](CC(C)C)NC(=O)[C@H]12` [5-04, Ac-RR-cyclo(c(methylene)-Prot3OAl-L-Bip-ISYDP-Ahp-C)-RR-NH2] (Ac-RR[dC][Pro(trans-3-OAllyl)]L[Bip]ISYDP[Ahp(2)]CRR-NH2; linker 3-13 via CH2), the IC50 on KRAS^G12D was below 1 nM; with pERK, AsPC-1 cells (setting [3]), above 50 µM.

As for `CC[C@H](C)[C@@H]1NC(=O)[C@H](Cc2ccc(-c3ccccc3)cc2)NC(=O)[C@H](CC(C)C)NC(=O)[C@@H]2CCCN2C(=O)[C@@H](NC(=O)[C@H](CCCNC(=N)N)NC(=O)[C@H](CCCNC(=N)N)NC(C)=O)CSSC[C@@H](C(=O)N[C@@H](CCCNC(=N)N)C(=O)N[C@@H](CCCNC(=N)N)C(N)=O)NC(=O)[C@H](C(C)C)NC(=O)[C@@H]2CCCN2C(=O)[C@H](CC(=O)O)NC(=O)[C@H](Cc2ccc(O)cc2)NC(=O)[C@H](CO)NC1=O` [peptide 1-09, Ac-RR-cyclo(CPL-Bip-ISYDPVC)-RR-NH2] (Ac-RRCPL[Bip]ISYDPVCRR-NH2; disulfide 3-13), the “fold improvement in SOS potency over reference 2 (KRpep-2)” value on KRAS^G12D is recorded as 8 fold.

On to `CC[C@H](C)[C@@H]1NC(=O)[C@H](Cc2ccc(-c3ccccc3)cc2)NC(=O)[C@H](CC(C)C)NC(=O)[C@@H]2[C@@H](c3ccccc3)CCN2C(=O)[C@@H](NC(=O)[C@H](CCCNC(=N)N)NC(=O)[C@H](CCCNC(=N)N)NC(C)=O)CSSC[C@@H](C(=O)N[C@@H](CCCNC(=N)N)C(=O)N[C@@H](CCCNC(=N)N)C(N)=O)NC(=O)[C@H](C(C)C)NC(=O)[C@@H]2CCCN2C(=O)[C@H](CC(=O)O)NC(=O)[C@H](Cc2ccc(O)cc2)NC(=O)[C@H](CO)NC1=O` [peptide 3-09, Ac-RR-cyclo(C-Prot3Ph-L-Bip-ISYDPVC)-RR-NH2] (Ac-RRC[Pro(3R-Ph)]L[Bip]ISYDPVCRR-NH2; disulfide 3-13), for which the “fold improvement in SOS potency over reference peptide 1-09” value at KRAS^G12D stood at 7 fold.

On to `CC[C@H](C)[C@@H]1NC(=O)[C@H](Cc2ccc(-c3ccccc3)cc2)NC(=O)[C@H](CC(C)C)NC(=O)[C@@H]2[C@@H](c3ccccc3)CCN2C(=O)[C@H](NC(=O)[C@H](CCCNC(=N)N)NC(=O)[C@H](CCCNC(=N)N)NC(C)=O)CSCSC[C@@H](C(=O)N[C@@H](CCCNC(=N)N)C(=O)N[C@@H](CCCNC(=N)N)C(N)=O)NC(=O)[C@H](C(C)C)NC(=O)[C@@H]2CCCN2C(=O)[C@H](CC(=O)O)NC(=O)[C@H](Cc2ccc(O)cc2)NC(=O)[C@H](CO)NC1=O` [peptide 5-01, Ac-RR-cyclo(c(methylene)-Prot3Ph-L-Bip-ISYDPVC)-RR-NH2] (Ac-RR[dC][Pro(3R-Ph)]L[Bip]ISYDPVCRR-NH2; linker 3-13 via CH2), for which the IC50 was below 1 nM against KRAS^G12D; 3.3 µM with pERK, AsPC-1 cells (setting [2]); 33 µM in the series on pERK, AsPC-1 cells (setting [3]). Further, the half-life at 1 µM in series [1] is above 372 min.

`CC[C@@H](C)[C@H]1NC(=O)[C@H](Cc2ccc(-c3ccccc3)cc2)NC(=O)[C@H](CC(C)C)NC(=O)[C@@H]2[C@@H](c3ccccc3)CCN2C(=O)[C@H](NC(=O)[C@@H](CCCNC(=N)N)NC(=O)[C@@H](CCCNC(=N)N)NC(C)=O)CSCSC[C@@H](C(=O)N[C@H](CCCNC(=N)N)C(=O)N[C@H](CCCNC(=N)N)C(N)=O)NC(=O)[C@H](C(C)C)NC(=O)[C@@H]2CCCN2C(=O)[C@H](CC(=O)O)NC(=O)[C@H](Cc2ccc(O)cc2)NC(=O)[C@@](C)(CO)NC1=O` [peptide 8, Ac-rr-cyclo(c(methylene)-Prot3Ph-L-Bip-i-aMeS-YDPVC)-rr-NH2] (Ac-[dR][dR][dC][Pro(3R-Ph)]L[Bip][dI][d(αMeS)]YDPVC[dR][dR]-NH2; linker 3-13 via CH2): the “SOS GNE potency / binding, in words” value at KRAS^G12D is recorded as “no response”. The “cellular (pERK) activity, in words” value in the series with pERK, AsPC-1 cells (AsPC-1) was “no cellular activity”.

`CC[C@H](C)[C@@H]1NC(=O)[C@H](Cc2ccc(O)cc2)NC(=O)[C@H](CC(C)C)NC(=O)[C@@H]2CCCN2C(=O)[C@H](NC(=O)[C@@H](CCCNC(=N)N)NC(=O)[C@@H](CCCNC(=N)N)NC(=O)[C@H](CCCCN=[N+]=[N-])NC(C)=O)CSCSC[C@@H](C(=O)N[C@H](CCCNC(=N)N)C(=O)N[C@H](CCCNC(=N)N)C(N)=O)NC(=O)[C@H](C(C)C)NC(=O)[C@@H]2CCCN2C(=O)[C@H](CC(=O)O)NC(=O)[C@H](Cc2ccc(O)cc2)NC(=O)[C@H](CO)NC1=O` [peptide 10]: in the series on HeLa cells (4 h), the “NanoClick permeability at 4 h, in words” value was “no permeability”. In addition, the “NanoClick permeability at 18 h, in words” value with HeLa cells (18 h) is given as “very limited permeability”.

Values taken from publication PMC9289880 (Journal of Medicinal Chemistry, 2022).
